Changes are numbered by the printed parent chain.
Tests used:
Assay type in all cases: biochemical
[1] = test system: sDTE (Sinorhizobium sp. D-tagatose 3-epimerase); experiment: Michaelis-Menten non-linear regression; settings: optimum pH 8.0 (Tris-HCl) and 50 °C; Mn2+
Procedure, shortened: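 Enzyme expressed from pET28a(+) in E. coli BL21(DE3) (0.5 mM IPTG, 16 °C, 20 h), purified on Ni-NTA then Resource Q. Standard assay: 20 mM Tris–HCl pH 8.0, 1 μM Mn2+, 0.5 μM enzyme, 50 °C, 10 min; stopped by boiling 5 min; sugars by HPLC-ELSD. Kinetics used four ketose substrates, with Michaelis–Menten non-linear fit; three repeats, mean ± S.D.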

[2] = target: T1, sDTE (Sinorhizobium sp. D-tagatose 3-epimerase) (Sinorhizobium sp., UniProt Z9YNK1L8X5, R65G); experiment: D-sorbose formation by HPLC, relative activity; settings: […] g/L D-tagatose, […] Mn2+, […] enzyme, pH […] °C, […] min
T1 sequence (Z9YNK1L8X5 1-293 R65G): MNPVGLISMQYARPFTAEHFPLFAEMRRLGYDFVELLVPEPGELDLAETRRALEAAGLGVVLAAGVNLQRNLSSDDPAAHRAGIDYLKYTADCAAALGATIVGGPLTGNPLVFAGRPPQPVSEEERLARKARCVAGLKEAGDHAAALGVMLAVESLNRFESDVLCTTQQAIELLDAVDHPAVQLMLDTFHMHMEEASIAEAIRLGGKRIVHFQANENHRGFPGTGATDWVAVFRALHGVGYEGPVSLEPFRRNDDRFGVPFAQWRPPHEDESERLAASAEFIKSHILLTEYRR

[3] = target: T2, sDTE (Sinorhizobium sp. D-tagatose 3-epimerase) (Sinorhizobium sp., UniProt Z9YNK1L8X5, M9A); experiment: D-sorbose formation by HPLC, relative activity; settings: […] g/L D-tagatose, […] Mn2+, […] enzyme, pH […] °C, […] min
T2 sequence (Z9YNK1L8X5 1-293 M9A): T1 sequence (Z9YNK1L8X5 1-293 R65G) with M9A, G65R

Km [1]	SMILES	D-sorbose formation by HPLC, relative activity [2]	D-sorbose formation by HPLC, relative activity [3]
83 ± 4.3 mM	OCC1(O)OC[C@@H](O)[C@H](O)[C@H]1O (stereo partly drawn) [D-Sorbose]		
54.7 ± 1.3 mM	OCC1(O)OC[C@@H](O)[C@@H](O)[C@@H]1O (stereo partly drawn) [D-Fructose]		
39.8 ± 1.7 mM	O=C(CO)[C@H](O)[C@H](O)[C@H](O)CO [D-Allulose]		

SMILES	Km [1]	D-sorbose formation by HPLC, relative activity [2]	D-sorbose formation by HPLC, relative activity [3]
OCC1(O)OC[C@@H](O)[C@H](O)[C@@H]1O (stereo partly drawn) [D-Tagatose]	26 ± 1.2 mM	the mutation of R65G and M9A abolished the catalytic activity toward D-tagatose	the mutation of R65G and M9A abolished the catalytic activity toward D-tagatose

— article PMC9059984 (RSC Advances, 2019)
